HTR1E agonist = 5-HT1E (human) receptor agonism; AID 574; activation, % at 6 µM; 65,000 tested, 0.69% active; CHO 5-HT1E Ga15 NFAT-bla reporter, FRET; 0% DMSO wells, 100% control agonist wells;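 active means activation above a set limit, the screen-wide mean activation plus 3 SD, cut at about 8.5% in these data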;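 further: 100% = positive control agonist at 1 µM giving full maximal response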
5HT1a ag = agonists of human 5-HT1a serotonin receptor; activation, % at 10 µM; CHO 5-HT1a Ga15 NFAT-bla reporter, FRET ratio; 0% basal, 100% maximal reference agonist; 65,000 tested, 0.56% active;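 active means activation above the screen-wide mean activation plus 3 SD, cut at about 19% in these data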;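 further: 0% = DMSO wells and 100% = 5-CT at EC100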
5-HT1A blocker = blocks the human serotonin 5-HT1a receptor. CHO 5-HT1a Ga15 NFAT-bla reporter, antagonist mode. inhibition, % at 10 µM. 62,000 tested, 0.68% active. AID 612;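 active means inhibition above the mean of all tested compounds plus 3 SD, cut at about 43% in these data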;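 further: receptor stimulated by 5-CT agonist at 100 nM near EC80; beta-lactamase reporter measured by ratiometric fluorescence of a cleavable substrate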
5HT1E antag = 5-HT1E (human) receptor antagonism; P28566; CHO 5-HT1E Ga15 NFAT-bla reporter, FRET, antagonist; inhibition, % at 6 µM; 65,000 tested, 0.99% active; AID 571;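 active means inhibition above a set limit, the mean inhibition across every tested compound plus 3 SD, cut at about 29% in these data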;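 further: signal is the 460 over 535 nm emission ratio of beta-lactamase substrate; 0% = agonist plus DMSO wells and 100% = wells without agonist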
S1P3 ag = activates the human S1P3 receptor; S1P3 NFAT-BLA reporter cells, agonism, FRET ratio; relative to 1 µM S1P, basal subtracted; activation, % at 4.5 µM; 60,000 tested, 0.1% active;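 active means activation above the screen-wide mean plus 3 SD, cut at about 4.5% in these data, passing the limit was not always enough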
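Benchmarks: high control 1 µM S1P / System: stable CHO line with human S1P3, Gα16, NFAT-BLA reporter / Dosing: single compound concentration, 4.5 µM final / Timing: 4 h compound at 37 °C, 2 h substrate at RT / Measured by: FRET β-lactamase substrate fluorescence, excitation 405 nm, 460/535 nm emission ratio, background-subtracted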
S1P1 ag-PAM = activates or potentiates agonism at human S1P1 receptor | S1P1 CRE-bla cells, forskolin, beta-lactamase FRET, potentiator mode; S1P1 agonist co-added at EC20, 2 nM; 100% = saturating reference agonist, 0% = basal | activation, % at 9.5 µM | 56,000 tested, 0.57% active | AID 449;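 active means activation above a cutoff set at the mean activation of all tested compounds plus 3 SD, cut at about 54% in these data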;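 further: forskolin at 4 µM as EC80 and the EC20 agonist is SEW2871; 100% = SEW2871 at its EC100 plus forskolin at EC80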
Target sequence (P21453 whole entry, looked up): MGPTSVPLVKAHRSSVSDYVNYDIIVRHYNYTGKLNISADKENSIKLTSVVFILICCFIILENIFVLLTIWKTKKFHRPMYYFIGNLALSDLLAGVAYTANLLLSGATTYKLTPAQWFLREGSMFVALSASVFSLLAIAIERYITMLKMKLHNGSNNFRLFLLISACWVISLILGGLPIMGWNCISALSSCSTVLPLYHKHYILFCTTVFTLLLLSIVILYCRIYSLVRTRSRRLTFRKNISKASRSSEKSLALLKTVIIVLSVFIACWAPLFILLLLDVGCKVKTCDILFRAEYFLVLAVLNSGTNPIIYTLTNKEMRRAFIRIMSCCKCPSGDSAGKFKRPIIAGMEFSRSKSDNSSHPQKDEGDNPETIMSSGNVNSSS
* hit, by the source's call; / = not tested or not shown. In the library only some 3% were active in any assay of this set; here they are far more common.

SMILES | HTR1E agonist | 5HT1a ag | 5-HT1A blocker | 5HT1E antag | S1P3 ag | S1P1 ag-PAM
Cc1cc(C)c2c(CC(=O)N(CCC#N)Cc3cccnc3)coc2c1 | 0 | 0 | 2 | 5 | -1 | /
CCCCCCNc1cc2n(c(=O)n1)CCc1cc(OC)c(OC)cc1-2 | 0 | 1 | 0 | 39* | -1 | -65
OC1(c2cccc(C(F)(F)F)c2)CCN(c2ncnc3c2[nH]c2ccc(F)cc23)CC1 | 0 | 0 | 15 | 35* | -2 | 100*
CN1/C(=C/C(=O)c2nc(S(C)(=O)=O)ncc2Cl)C(C)(C)c2ccccc21 | 1 | -3 | 62* | 51* | -2 | 110*
O=C(Nc1ccccc1NC(=O)NC1CCCCC1)NC1CCCCC1 | 1 | -5 | 7 | 56* | 0 | /
C=CCN(C)CCCNC(=O)/C=N/O | -1 | 1 | / | 4 | 0 | 5
Cc1ccc(C2C(C#N)=C(N)Oc3c2sc2ccccc32)o1 (stereo not given) | 0 | 0 | 31 | 14 | -2 | -43
O=C(NCC1COc2ccccc2O1)C1CCC(CNc2c(N3CCCCC3)c(=O)c2=O)CC1 (stereo not given) | 0 | -1 | -10 | 5 | 0 | -26
CCC(=O)Nc1cc(C)c(NC(=O)c2ccco2)cn1 | 0 | 1 | 3 | 1 | / | /
CCCn1nnnc1SCC(=O)NCc1ccc2c(c1)OCO2 | -1 | -1 | -7 | 8 | -1 | 22
NC(=O)c1cc2ccc(O)cc2oc1=Nc1ccccc1 | 50* | 99* | -322 | -48 | 6 | -277
CC(C)Sc1nc(N2CCOCC2)c2c(c1C#N)CC(C)(C)SC2 | 1 | 2 | -10 | 12 | 0 | 2
Cc1nn(-c2ccccc2)c(OC(=O)c2cccs2)c1S(=O)(=O)c1ccccc1 | -1 | 81* | -6 | 4 | 1 | 5
COc1cc(C)c(S(=O)(=O)N2CCOCC2)cc1C(C)C | 0 | -2 | 3 | 1 | -1 | -37
COc1ccc(C(c2nnnn2C2CCCCC2)N2CCN(c3ccccc3)CC2)cc1 (stereo not given) | 0 | -1 | 52* | 3 | -2 | 13
N=c1sccn1CC(=O)Nc1cccc(Oc2ccccc2)c1 | 0 | -5 | 46* | 11 | -1 | -29
CC1CCN(C(c2ccc(N(C)C)cc2)c2nnnn2Cc2ccccc2)CC1 (stereo not given) | -1 | -1 | 15 | 5 | -1 | 4
Cc1ccc(S(=O)(=O)N2CCN(S(=O)(=O)N3CCCCC3)CC2)cc1 | 0 | 4 | -9 | -8 | 0 | -1
CCN1CCN(c2ncnc3c2oc2nc(C(C)C)c4c(c23)CCC4)CC1 | 2 | -1 | -19 | -6 | -1 | -32
COc1ccc(C(c2c(O)ccc3ccccc23)N2CCOCC2)c(OC)c1 (stereo not given) | -1 | -7 | 107* | 16 | -2 | 110*
CCCC(c1nnnn1Cc1ccco1)N1CCN(c2cc(Cl)ccc2C)CC1 (stereo not given) | 0 | -2 | 51* | 0 | -2 | -3
Cc1ccc(-c2cc(-c3ccc(C)o3)nc(N)c2C#N)cc1 | 1 | 7 | -4 | -8 | 1 | -125
Cc1ccc2nc3c(cc(C(=O)NCc4ccccc4)c(=N)n3CCCn3ccnc3)c(=O)n2c1 | 3 | 15 | -33 | -18 | 4 | -431
O=C(c1ccccc1)C(CCC(CN1CCOCC1)C(=O)c1ccccc1)CN1CCOCC1 (stereo not given) | 0 | 2 | / | 13 | -5 | 93*
O=C(CN1C(=O)CC(c2ccccc2)=Nc2ccccc21)NCc1ccco1 | -1 | -2 | 24 | 31* | -1 | 14
SMILES | HTR1E agonist | 5HT1a ag | 5-HT1A blocker | 5HT1E antag | S1P3 ag | S1P1 ag-PAM
N#Cc1nc(COc2ccc(F)cc2)oc1N1CCCC1 | 2 | 3 | -4 | 1 | / | /
Cc1ccc(N=c2oc3cc(O)ccc3cc2C(N)=O)cc1 | 22* | 71* | -168 | -9 | 0 | -31
COc1ccc(-c2nc(-c3ccccc3OC)no2)cc1OC | 0 | -1 | 13 | 8 | 0 | 83*
CCCc1cc(=O)[nH]c(Nc2ccc(N3CCCCC3)cc2)n1 | 0 | 0 | 14 | 0 | -2 | 10
CN(C)CCCN1c2ccccc2Sc2ccc(C(F)(F)F)cc21 | 12* | 2 | / | 17 | -2 | 8
Cc1cc(C)n(-c2nc(NCCO)c3c4c(sc3n2)CCCC4)n1 | 0 | 45* | -19 | -12 | 28* | -68

High-throughput results as filed in PubChem.
